Data set [1] in a line: melting temperature; fluorescence melt of hairpins on a sequencing array, two-state fit, raised by 9.35 °C to match UV melts. The following applies: sodium 0.088 M. An outline of the steps: (§1)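 Cy3 signals were normalised both to pre-quench Cy3 and to control constructs. They came from library hairpins carrying annealed Cy3 and quencher oligos on a sequenced MiSeq flow cell, imaged in 50 mM Na-HEPES pH 8.0, 25 mM NaCl, in 2.5 °C steps up to 60 °C. Bootstrapped two-state fits gave melting temperature and folding enthalpy, and four replicates were combined by inverse variance. Fitted temperatures were then raised by 9.35 °C to match UV melts.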

A short description of data set [2]: folding enthalpy; higher = less favourable; fluorescence melt of hairpins on a sequencing array, two-state fit. Particulars: sodium 0.088 M. An outline of the steps:
as §1

Consider ATACTGAAAAGTAT (((((....))))), for which the Tm in data set [1] came out at 30.6 °C. Besides, in data set [2], the folding enthalpy is -12.3 kcal/mol.
The corresponding values for GCAGGGCGAAAGCGTTGC (((..((....))..))) are 54.1 °C and -19.1 kcal/mol.
On the same counts, the results for GACTATACGAAAGTAGTC (((..(((....)))))) are 34.1 °C and -24.4 kcal/mol.
The corresponding values for GGTTGACGAAAGTCACC (((.(((....)))))) are 53.5 °C and -19.8 kcal/mol.
For the sequence GCGTGGAGACGC ((((....)))), the Tm in data set [1] is 55.6 °C. Moreover, in data set [2], the folding enthalpy was -18.2 kcal/mol.
On the same counts, the results for GAGAGCGAAAGCTGCCTC ((((((....)))..))) are 27.4 °C and -11.1 kcal/mol.
The corresponding values for GCGGTGCGAAAGCTGCGC (((..((....))..))) are 64.2 °C and -32.1 kcal/mol.
On the same counts, the results for GCTAGCACGAAAGTGAGC (((..(((....)))))) are 35.1 °C and -17.4 kcal/mol.
As to GATCCTCCCAAGGATC ((((((....)))))), the Tm in data set [1] turned out to be 53.1 °C. In data set [2], the folding enthalpy is -43.1 kcal/mol.
For GATCATCCTTATGATC ((((((....)))))), in data set [1], the Tm was 46.3 °C. Also, the folding enthalpy in data set [2] is -37 kcal/mol.
On the same counts, the results for GATCATTGCGATGATC ((((((....)))))) are 51.8 °C and -38.8 kcal/mol.
On the same counts, the results for GGACTCGAAAGAGATCC ((((((....))).))) are 44.7 °C and -22.1 kcal/mol.
With GGCTCGGGAAACTGAGCC (((((.(....).))))), the Tm in data set [1] was 61.4 °C. The folding enthalpy in data set [2] is -61.1 kcal/mol.
On the same counts, the results for GATCGTTCGCACGATC ((((((....)))))) are 54.2 °C and -38 kcal/mol.
On the same counts, the results for GCATAGCGAAAGCGAAGC ((.(.((....)).).)) are 58.1 °C and -22.6 kcal/mol.
The corresponding values for GGCCTTGGAAACAGGGTC (.((.((....)).)).) are 37.6 °C and -25 kcal/mol.
In the case of GGGCCAGGAAACCGACCC (((.(.(....).).))), the Tm in data set [1] was 34.6 °C. Besides, in data set [2], the folding enthalpy was -20.9 kcal/mol.
On the same counts, the results for GCTTCGGGAAACCGGAGC (((.(((....))).))) are 56.5 °C and -41.5 kcal/mol.
The corresponding values for GCGGAGCGAAAGCTGTGC ((..(((....)))..)) are 51 °C and -14.2 kcal/mol.
The corresponding values for GCTACCGAAAGGTGAGC ((((((....))).))) are 51 °C and -23.3 kcal/mol.
GCATTCGAAAGAATTGC ((((((....))).))): in data set [1], the Tm worked out at 41.1 °C. Moreover, the folding enthalpy in data set [2] is -19.5 kcal/mol.
On the same counts, the results for GATCCCAGTTGGGATC ((((((....)))))) are 61.2 °C and -42 kcal/mol.
As for GCCCTTGGAAACAAGGAC (.(((((....))))).), the Tm in data set [1] was 40.1 °C. The folding enthalpy in data set [2] is -17.5 kcal/mol.
Regarding GCGCGACGAAAGTCCCGC (((.(((....))).))), in data set [1], the Tm was 57.5 °C. The folding enthalpy in data set [2] is -42.8 kcal/mol.
The corresponding values for GATCCTCCCGAGGATC ((((((....)))))) are 56.4 °C and -36.9 kcal/mol.
The corresponding values for GTGTAAGGAAACTTATAC ((.((((....)))).)) are 33.8 °C and -19.6 kcal/mol.
On the same counts, the results for CGTTCGGAAACGACACG ((((((....))).))) are 39.3 °C and -26.9 kcal/mol.
For GTACCCGAAAGGGTCTAC ((((((....)))..))), the Tm in data set [1] is 42.2 °C. The folding enthalpy in data set [2] was -10.7 kcal/mol.
On the same counts, the results for GGGCGAGGAAACTTGCCC ((((.((....)).)))) are 59.1 °C and -45.6 kcal/mol.
On the same counts, the results for GTAGTCGGAAACGATTGC (.(.(((....))).).) are 31.2 °C and -17.2 kcal/mol.
Consider GTGACGCGAAAGCGACAC (((.(((....))).))), for which the Tm in data set [1] amounted to 69.3 °C. For the same sequence, the folding enthalpy in data set [2] was -33.9 kcal/mol.
On the same counts, the results for GAGAGGCCGAAAGGCCTC (((..(((....)))))) are 65.9 °C and -7.49 kcal/mol.
For the sequence GACGGGGGAAACCCCACC (..((((....))))..), the Tm in data set [1] is 30.3 °C. The folding enthalpy in data set [2] is -7.44 kcal/mol.
On the same counts, the results for GGCTACGAAAGTACGCC ((((((....))).))) are 53.5 °C and -33.4 kcal/mol.
The corresponding values for GCGACTGGAAACAGTTGC ((.((((....)))).)) are 55.5 °C and -45.4 kcal/mol.
On the same counts, the results for GTTGTTGGAAACAATAAC (((.(((....))).))) are 39.6 °C and -20.3 kcal/mol.
GTGCCCGAAAGGGAACAC ((((((....)))..))): in data set [1], the Tm came to 52.5 °C. In addition, the folding enthalpy in data set [2] is -15.2 kcal/mol.

The record behind these values is the array DNA melting data of Ke et al. (doi:10.1101/2024.01.08.574731).
